Drawing on ChEMBL document CHEMBL3994580, “A novel class of α-glucosidase and HMG-CoA reductase inhibitors from Ganoderma leucocontextum and the anti-diabetic properties of ganomycin I in KK-Ay mice” (Eur J Med Chem, 2017), this text covers IC50, inhibition and Activity for 9 molecules.

pIC50: −log10 of the molar value. Calls of active or inactive are those of the source. The calls are words filed in the database; no cut-off is given here.

As usually defined, the pIC50 is −log10 of the IC50, conventionally taken in molar units.

Series [1] has as its target T1, 3-hydroxy-3-methylglutaryl-coenzyme A reductase (Sus scrofa, UniProt Q1W675).
T1 sequence (Q1W675 whole entry): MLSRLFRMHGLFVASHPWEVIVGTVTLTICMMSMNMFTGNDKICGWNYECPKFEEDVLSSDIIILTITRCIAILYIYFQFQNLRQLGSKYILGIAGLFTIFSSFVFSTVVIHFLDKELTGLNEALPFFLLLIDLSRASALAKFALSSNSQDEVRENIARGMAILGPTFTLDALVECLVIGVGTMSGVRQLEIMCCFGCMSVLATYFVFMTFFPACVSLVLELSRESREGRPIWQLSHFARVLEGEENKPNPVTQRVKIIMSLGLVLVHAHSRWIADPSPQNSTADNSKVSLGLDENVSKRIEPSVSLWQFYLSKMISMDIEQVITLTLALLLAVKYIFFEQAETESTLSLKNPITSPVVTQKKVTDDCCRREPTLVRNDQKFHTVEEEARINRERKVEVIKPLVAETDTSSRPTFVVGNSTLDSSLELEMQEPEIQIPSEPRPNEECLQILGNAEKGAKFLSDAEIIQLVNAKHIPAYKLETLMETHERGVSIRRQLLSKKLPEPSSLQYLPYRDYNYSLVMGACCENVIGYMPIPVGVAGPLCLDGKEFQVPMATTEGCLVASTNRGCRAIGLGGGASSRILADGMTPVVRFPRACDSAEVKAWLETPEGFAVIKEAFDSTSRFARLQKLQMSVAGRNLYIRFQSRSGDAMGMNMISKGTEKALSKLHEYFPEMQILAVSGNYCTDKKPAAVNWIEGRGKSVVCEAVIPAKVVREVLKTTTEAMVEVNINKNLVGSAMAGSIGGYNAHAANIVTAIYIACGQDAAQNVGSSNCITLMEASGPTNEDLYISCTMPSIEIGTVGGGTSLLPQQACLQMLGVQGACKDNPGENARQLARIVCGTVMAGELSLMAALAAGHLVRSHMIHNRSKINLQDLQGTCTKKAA
Put plainly: (§1) Inhibition of HMG-CoA reductase in pig liver microsomes using HMG-CoA as substrate preincubated for 5 mins followed by NADPH addition measured after 15 mins by colorimetric method. The essentials:
(§2)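 HMG-CoA reductase activity followed by absorbance at 340 nm. Blank had potassium phosphate buffer instead of enzyme, and control had buffer instead of compound. Percent inhibition calculated from blank-corrected OD.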
In general terms: Microsomes from liver hold many membrane-bound enzymes, among them those of drug oxidation.

Series [2] in a line: Inhibition of baker's yeast alpha-glucosidase using p-nitrophenyl alpha-D-glucopyranoside as substrate preincubated for 10 mins followed by substrate addition measured for 15 mins. Set-up: species or system Saccharomyces cerevisiae. An outline of the steps: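 Baker's yeast α-glucosidase with pNPG, read at 405 nm. Control contained phosphate buffer in place of compound, and blank contained buffer in place of enzyme.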

A short description of series [3]: Inhibition of alpha-glucosidase in rat small intestinal mucosa assessed as reduction in glucose production using p-nitrophenyl alpha-D-glucopyranoside as substrate measured after 40 mins by glucose oxidase assay. An outline of the steps:
(§3)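 Rat small intestinal mucosa enzyme. Compound in DMSO mixed with substrate (maltose, sucrose or pNPG) and enzyme in 0.1 M phosphate buffer pH 6.9, incubated 40 min. Glucose released measured by glucose oxidase kit at 550 nm. Blank lacked enzyme, control lacked compound. Percent inhibition calculated from blank-corrected OD.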

The target in series [4] is Sucrase-isomaltase, intestinal (Rattus norvegicus, UniProt P23739). The experiment in a line: Inhibition of sucrase in rat small intestinal mucosa assessed as reduction in glucose production using sucrose as substrate measured after 40 mins by glucose oxidase assay. The essentials: as §3
Series [5] is described as follows: Inhibition of maltase in rat small intestinal mucosa assessed as reduction in glucose production using maltose as substrate measured after 40 mins by glucose oxidase assay. The essentials:
as §3

Another series has as its system Saccharomyces cerevisiae. The experiment in a line: Non-competitive inhibition of baker's yeast alpha-glucosidase using varying levels of p-nitrophenyl alpha-D-glucopyranoside as substrate preincubated for 10 mins followed by substrate addition measured for 15 mins by Lineweaver-Burk plot analysis. The essentials: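 Kinetics with inhibitor at 0.3 to 1 μM against α-glucosidase. pNPG at 2, 4, 6 and 8 μM. Initial velocities measured with and without inhibitor, and inhibition type assigned from Michaelis-Menten and Lineweaver-Burk plots.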

Series [6] deals with T2, 3-hydroxy-3-methylglutaryl-coenzyme A reductase (Sus scrofa) (UniProt Q1W675).
T2 sequence (whole entry): T1 sequence (Q1W675 whole entry)
The description is as §1. An outline of the steps:
as §2

Series [7] has as its system Mus musculus. Put plainly: Antidiabetic activity in KK-Ay diabetic mouse model assessed as reduction in blood glucose level after 4 hrs fasting at 10 mg/kg/day administered via oral gavage once daily measured on day 3 post dose. In kind it is functional, organism-based. The essentials: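 KK-Ay mice on high-fat diet, gavaged once daily (1 or 5 mg/kg; rosiglitazone 10 mg/kg). Blood glucose monitored sequentially after 4 h fasting. Mean ± SEM, n = 8, compared with the KK-Ay model group.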

Series [8] concerns Mus musculus. Put plainly: Antidiabetic activity in KK-Ay diabetic mouse model assessed as reduction in free diet blood glucose level at 10 mg/kg/day administered via oral gavage once daily measured on day 3 post dose. In kind it is functional, organism-based. An outline of the steps: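 Non-fasted (free diet) blood glucose was tracked serially in high-fat-fed KK-Ay mice given daily gavage doses (1 or 5 mg/kg; rosiglitazone 10 mg/kg). Mean ± SEM, n = 8.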

Series [9] has as its system Mus musculus. The experiment in a line: Antidiabetic activity in KK-Ay diabetic mouse model assessed as reduction in HbA1C level at 10 mg/kg/day administered via oral gavage once daily for 21 days. It is filed as functional, organism-based.
For series [10], the system named is Mus musculus. Put plainly: Toxicity in KK-Ay diabetic mouse model assessed as changes in body weight at 10 mg/kg/day administered via oral gavage once daily for 21 days measured every 3 days during compound dosing. In kind it is organism-based. The settings on record: in vivo. An outline of the steps: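 In high-fat-fed KK-Ay mice gavaged once daily for 21 days, individual body weight and cage food consumption were recorded every 3 days. Mean ± SEM, n = 8.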

Series [11] has as its system Mus musculus. Put plainly: Antidiabetic activity in KK-Ay diabetic mouse model assessed as reduction in serum insulin level at 10 mg/kg/day administered via oral gavage once daily for 21 days. In kind it is functional, organism-based. An outline of the steps:
(§4)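 Male KK-Ay mice (8 weeks old) on high-fat diet with water ad libitum, dosed by gavage once daily for 21 days (1 or 5 mg/kg test; rosiglitazone 10 mg/kg); female C57BL/6J mice as normal controls. Blood collected at study end. Serum lipids, insulin and glucose measured per cited method. ISI calculated from fasting blood glucose and fasting insulin. Mean ± SEM, n = 7-8.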

Series [12] has as its system Mus musculus. Put plainly: Antidiabetic activity in KK-Ay diabetic mouse model assessed as increase in insulin sensitivity index at 10 mg/kg/day administered via oral gavage once daily for 21 days. In kind it is functional, organism-based. The essentials: as §4
For series [13], the system named is Mus musculus. The experiment in a line: Antidiabetic activity in KK-Ay diabetic mouse model assessed as reduction in blood glucose level at 10 mg/kg/day administered via oral gavage once daily for 21 days measured at 30 to 60 mins post glucose challenge by oral glucose tolerance test. It is filed as functional, organism-based. The essentials: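 OGTT on day 21 of daily gavage dosing in KK-Ay mice. Blood glucose read at time points including 30 and 60 min, and the AUC was calculated. Mean ± SEM, n = 8.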

Series [14] relates to Mus musculus. The experiment in a line: Antidiabetic activity in KK-Ay diabetic mouse model assessed as reduction in blood glucose level at 10 mg/kg/day administered via oral gavage once daily measured on day 19 at 30 to 60 mins post insulin challenge by insulin tolerance test. In kind it is functional, organism-based. An outline of the steps: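 ITT on day 19 of treatment: after 4 h fasting, insulin 0.6 U·kg-1 given intraperitoneally. Glycaemia was sampled from the tail tip before and at set times after injection, and the AUC was computed. Mean ± SEM, n = 8.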

Series [15] deals with Mus musculus. The experiment in a line: Hypolipidemic activity in KK-Ay diabetic mouse model assessed as reduction in serum NEFA level at 10 mg/kg/day administered via oral gavage once daily for 21 days. It is filed as functional, organism-based. An outline of the steps:
as §4

Series [16] relates to Mus musculus. Put plainly: Hypolipidemic activity in KK-Ay diabetic mouse model assessed as reduction in serum triglyceride level at 10 mg/kg/day administered via oral gavage once daily for 21 days. In kind it is functional, organism-based. The essentials: as §4
In series [17] the test system is Mus musculus. The experiment in a line: Hypolipidemic activity in KK-Ay diabetic mouse model assessed as reduction in serum total cholesterol level at 10 mg/kg/day administered via oral gavage once daily for 21 days. It is filed as functional, organism-based. The essentials: as §4
Series [18] has as its system Mus musculus. Put plainly: Hypoglycemic activity in KK-Ay diabetic mouse model assessed as increase in liver hepatic glycogen level at 10 mg/kg/day administered via oral gavage once daily for 4 weeks. It is filed as functional, organism-based.
Series [19] concerns Mus musculus. Put plainly: Effect on serum AST level in KK-Ay diabetic mouse model at 10 mg/kg/day administered via oral gavage once daily for 21 days. It is filed as functional, organism-based. An outline of the steps:
as §4

Series [20] has as its system Mus musculus. Put plainly: Decrease in hepatocyte hypertrophy in KK-Ay diabetic mouse model at 10 mg/kg/day administered via oral gavage once daily for 21 days by haematoxylin and eosin staining based microscopic or morphometric method. It is filed as functional, organism-based. An outline of the steps: (§5)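 At study end, liver and abdominal white adipose tissue were fixed in 10% formaldehyde PBS (pH 7.4), paraffin-embedded, sectioned and stained with haematoxylin/eosin. Sections were assessed by microscopy or morphometry at 20×.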

Series [21] concerns Mus musculus. Put plainly: Decrease in lipid droplet accumulation in liver in KK-Ay diabetic mouse model at 10 mg/kg/day administered via oral gavage once daily for 21 days by haematoxylin and eosin staining based microscopic or morphometric method. In kind it is functional, organism-based. The essentials: as §5
Series [22] concerns Mus musculus. The experiment in a line: Decrease in size of adipocytes in abdominal white adipose tissue in KK-Ay diabetic mouse model at 10 mg/kg/day administered via oral gavage once daily for 21 days by haematoxylin and eosin staining based microscopic or morphometric method. In kind it is functional, organism-based. The essentials: as §5

Sequence of Sucrase-isomaltase, intestinal (P23739 1-1013 limits assumed): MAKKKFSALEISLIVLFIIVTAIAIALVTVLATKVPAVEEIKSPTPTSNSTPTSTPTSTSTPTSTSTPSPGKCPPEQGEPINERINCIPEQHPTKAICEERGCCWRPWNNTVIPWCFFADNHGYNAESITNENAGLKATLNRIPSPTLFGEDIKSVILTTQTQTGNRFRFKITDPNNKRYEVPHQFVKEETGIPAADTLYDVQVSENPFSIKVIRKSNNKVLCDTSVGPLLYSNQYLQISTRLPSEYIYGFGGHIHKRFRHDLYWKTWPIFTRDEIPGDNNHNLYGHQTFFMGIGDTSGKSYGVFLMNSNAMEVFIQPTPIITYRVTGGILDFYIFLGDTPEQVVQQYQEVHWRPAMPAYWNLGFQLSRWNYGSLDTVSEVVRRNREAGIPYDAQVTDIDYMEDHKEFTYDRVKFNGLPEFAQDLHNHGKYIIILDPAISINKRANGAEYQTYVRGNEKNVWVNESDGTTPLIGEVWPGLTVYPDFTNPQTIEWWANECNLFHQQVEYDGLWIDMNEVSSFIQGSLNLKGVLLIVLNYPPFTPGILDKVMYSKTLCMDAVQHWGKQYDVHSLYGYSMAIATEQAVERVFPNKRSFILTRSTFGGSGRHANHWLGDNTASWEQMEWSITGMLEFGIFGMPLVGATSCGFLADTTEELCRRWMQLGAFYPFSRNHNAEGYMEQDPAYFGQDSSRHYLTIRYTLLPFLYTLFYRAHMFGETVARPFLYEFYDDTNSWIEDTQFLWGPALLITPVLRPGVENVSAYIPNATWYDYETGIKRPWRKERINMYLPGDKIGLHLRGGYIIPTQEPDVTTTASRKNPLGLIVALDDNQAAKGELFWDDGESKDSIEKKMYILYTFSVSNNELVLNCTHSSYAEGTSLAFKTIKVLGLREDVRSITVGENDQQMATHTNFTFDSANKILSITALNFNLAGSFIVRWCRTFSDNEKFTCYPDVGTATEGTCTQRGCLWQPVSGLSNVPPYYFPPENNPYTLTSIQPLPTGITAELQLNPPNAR
Sequence of Sucrase-isomaltase, intestinal (P23739 1014-1841 limits assumed): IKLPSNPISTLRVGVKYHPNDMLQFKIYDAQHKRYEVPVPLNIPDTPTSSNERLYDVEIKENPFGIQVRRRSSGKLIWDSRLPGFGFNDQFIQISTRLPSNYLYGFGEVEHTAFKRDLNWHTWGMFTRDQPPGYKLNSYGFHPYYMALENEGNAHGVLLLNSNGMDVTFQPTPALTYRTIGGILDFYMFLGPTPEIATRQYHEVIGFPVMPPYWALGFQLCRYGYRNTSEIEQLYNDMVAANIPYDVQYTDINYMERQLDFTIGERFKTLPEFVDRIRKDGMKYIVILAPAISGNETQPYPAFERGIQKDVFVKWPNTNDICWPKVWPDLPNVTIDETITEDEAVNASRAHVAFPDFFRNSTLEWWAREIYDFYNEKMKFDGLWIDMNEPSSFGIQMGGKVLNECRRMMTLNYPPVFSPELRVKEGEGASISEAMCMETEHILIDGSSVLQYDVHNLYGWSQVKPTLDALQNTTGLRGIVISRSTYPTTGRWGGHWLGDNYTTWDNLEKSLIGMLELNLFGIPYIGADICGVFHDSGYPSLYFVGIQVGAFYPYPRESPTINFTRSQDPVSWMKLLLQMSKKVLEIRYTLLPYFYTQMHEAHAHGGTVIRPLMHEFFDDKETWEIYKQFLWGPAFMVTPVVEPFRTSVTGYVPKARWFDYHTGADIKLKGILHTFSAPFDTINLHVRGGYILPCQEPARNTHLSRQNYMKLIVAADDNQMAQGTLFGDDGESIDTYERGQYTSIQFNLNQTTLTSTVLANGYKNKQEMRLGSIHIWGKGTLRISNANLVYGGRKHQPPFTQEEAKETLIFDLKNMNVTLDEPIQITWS

As for `C/C(C=O)=C\CC/C(C)=C/CCC1=C[C@H](c2cc(O)ccc2O)OC1=O`, the pIC50 in [1] was < 4.00; in series [2], 4.90; in series [3] it was 4.80; in series [4] it was < 4.00; in [5], 4.10. For the same molecule, the inhibition entry in the series on Saccharomyces cerevisiae was “Active”.
In series [2], `C[C@H]1O[C@H](O[C@H]2[C@H](O)[C@@H](O)[C@@H](O[C@H]3[C@H](O)[C@@H](O)C(O)O[C@@H]3CO)O[C@@H]2CO)[C@H](O)[C@@H](O)[C@@H]1N[C@H]1C=C(CO)[C@@H](O)[C@H](O)[C@H]1O` (stereo partly specified) [ACARBOSE] gave a pIC50 of 3.56.
`COC1(c2cc(O)ccc2O)C=C(CC/C=C(\C)CC/C=C(\C)C=O)C(=O)O1` (stereo unspecified): the inhibition result in [6] was “Dose-dependent effect”. The pIC50 in [1] is 4.24; in [2] it was 4.99; in series [3], 4.80; in [4], < 4.00; in series [5], 4.62. Further, in the series with Saccharomyces cerevisiae, the inhibition entry was “Active”.
In the case of `C/C1=C/CC/C(=C/Cc2cc(O)ccc2O)C(=O)OC(C)(C)[C@H](O)CC1`, the pIC50 in series [1] was < 4.00; in series [2], 5.20; in series [3], 5.44; in series [4], < 4.00; in series [5] it was 4.34. Besides, the inhibition result in the series on Saccharomyces cerevisiae was “Active”.
As to `CC(C)=CCC/C(C)=C/CC/C(=C/Cc1cc(O)ccc1O)C(=O)O` [GANOMYCIN B], the inhibition result in [6] was “Dose-dependent effect”. For the same molecule, the pIC50 in series [1] was 4.53; in series [2] it was 5.80; in series [3], 5.23; in series [4], 4.45; in [5] it was 4.75. The inhibition result with Saccharomyces cerevisiae was “Active”.
Take `CC(C)=CCC/C(C)=C/CC/C(=C/C(=O)c1cc(O)ccc1O)C(=O)O`: the inhibition entry in series [6] is “Dose-dependent effect”. For the same molecule, the pIC50 was 4.34 in series [1]; 5.49 in [2]; 5.19 in series [3]; < 4.00 in series [4]; 4.74 in series [5]. Moreover, the inhibition entry with Saccharomyces cerevisiae is “Active”.
For `CN(CCOc1ccc(CC2SC(=O)NC2=O)cc1)c1ccccn1` (stereo unspecified) [ROSIGLITAZONE], the outcome with Mus musculus [7], in the series on Mus musculus [8], with Mus musculus [9], with Mus musculus [11], in the series on Mus musculus [12] and in the series with Mus musculus [13] was Active. For the same molecule, the outcome with Mus musculus [14], in the series on Mus musculus [15], in the series on Mus musculus [16], in the series on Mus musculus [17] and with Mus musculus [22] was Active. In addition, the Activity entry with Mus musculus [10] is listed as “Toxic”. The result in the series on Mus musculus [18], in the series on Mus musculus [19], in the series with Mus musculus [20] and in the series with Mus musculus [21] was inactive.
As for `CC(C)=CCC/C(C)=C/CCC(CC(=O)c1cc(O)ccc1O)C(=O)O` (stereo unspecified) [FORNICIN C], the pIC50 in [1] was < 4.00; in series [2], 4.49; in series [3] it was 4.21; in [4], < 4.00; in series [5], 4.34. The inhibition result in the series on Saccharomyces cerevisiae is “Active”.
As for `CC(C)=CCC/C(C)=C/CC/C(=C\Cc1cc(O)ccc1O)C(=O)O`, the pIC50 in series [1], in series [2], in [3], in [4] and in series [5] was < 4.00 throughout.
